ChEMBL document CHEMBL1140227, “Histone deacetylase inhibitors through click chemistry” (J Med Chem, 2008)

How the values were obtained:
Format in all cases: functional
MDA-MB-468 = assay: Growth inhibition of human MDA-MB-468 cells at 10 uM relative to control; settings: values are per cent of control
Method in brief: (§1)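 Single-dose preliminary screen in the NCI human cancer cell line panel, run by the NIH. Percent inhibition of cell line growth was calculated by comparison with untreated samples.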

[1] = Growth inhibition of human Hs 578T cells at 10 uM relative to control; settings: values are per cent of control; method in brief: as §1
KM12 = assay: Growth inhibition of human KM12 cells at 10 uM relative to control; settings: values are per cent of control; method in brief: as §1
UACC-62 = assay: Growth inhibition of human UACC62 cells at 10 uM relative to control; settings: values are per cent of control
Method in brief: (§2)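 Single-dose NCI human tumour cell line screen, run by the NIH. Percent inhibition of cell line growth was calculated by comparison with untreated samples.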

Malme-3M = assay: Growth inhibition of human MALME-3M cells at 10 uM relative to control; settings: values are per cent of control; method in brief: as §1
SK-OV-3 = assay: Growth inhibition of human SKOV3 cells at 10 uM relative to control; settings: values are per cent of control; method in brief: as §1
UO-31 = assay: Growth inhibition of human UO31 cells at 10 uM relative to control; settings: values are per cent of control; method in brief: as §2
COLO 205 = assay: Growth inhibition of human COLO205 cells at 10 uM relative to control; settings: values are per cent of control; method in brief: as §1
SK-MEL-5 = assay: Growth inhibition of human SK-MEL-5 cells at 10 uM relative to control; settings: values are per cent of control; method in brief: as §1
NCI/ADR-RES = assay: Growth inhibition of human NCI/ADR-RES cells at 10 uM relative to control; settings: values are per cent of control; method in brief: as §1
OVCAR-5 = assay: Growth inhibition of human OVCAR5 cells at 10 uM relative to control; settings: values are per cent of control; method in brief: as §1
NCI-H322M = assay: Growth inhibition of human NCI-H322M cells at 10 uM relative to control; settings: values are per cent of control; method in brief: as §1
SNB-75 = assay: Growth inhibition of human SNB75 cells at 10 uM relative to control; settings: values are per cent of control; method in brief: as §2
A549 = assay: Growth inhibition of human A549 cells at 10 uM relative to control; settings: values are per cent of control; method in brief: as §1
IGROV-1 = assay: Growth inhibition of human IGROV1 cells at 10 uM relative to control; settings: values are per cent of control; method in brief: as §1
MDA-MB-231 = assay: Growth inhibition of human MDA-MB-231 cells at 10 uM relative to control; settings: values are per cent of control; method in brief: as §1
SW-620 = assay: Growth inhibition of human SW620 cells at 10 uM relative to control; settings: values are per cent of control; method in brief: as §2
K562 = assay: Growth inhibition of human K562 cells at 10 uM relative to control; settings: values are per cent of control; method in brief: as §1
HOP-62 = assay: Growth inhibition of human HOP62 cells at 10 uM relative to control; settings: values are per cent of control; method in brief: as §1
ACHN = assay: Growth inhibition of human ACHN cells at 10 uM relative to control; settings: values are per cent of control; method in brief: as §1
NCI-H23 = assay: Growth inhibition of human NCI-H23 cells at 10 uM relative to control; settings: values are per cent of control; method in brief: as §1
DU-145 = assay: Growth inhibition of human DU145 cells at 10 uM relative to control; settings: values are per cent of control; method in brief: as §1
M14 = assay: Growth inhibition of human M14 cells at 10 uM relative to control; settings: values are per cent of control; method in brief: as §1
SK-MEL-2 = assay: Growth inhibition of human SK-MEL-2 cells at 10 uM relative to control; settings: values are per cent of control; method in brief: as §1
SNB-19 = assay: Growth inhibition of human SNB19 cells at 10 uM relative to control; settings: values are per cent of control; method in brief: as §1
TK-10 = assay: Growth inhibition of human TK10 cells at 10 uM relative to control; settings: values are per cent of control; method in brief: as §2
OVCAR-4 = assay: Growth inhibition of human OVCAR4 cells at 10 uM relative to control; settings: values are per cent of control; method in brief: as §1
OVCAR-3 = assay: Growth inhibition of human OVCAR-3 cells at 10 uM relative to control; settings: values are per cent of control; method in brief: as §1
SK-MEL-28 = assay: Growth inhibition of human SK-MEL-28 cells at 10 uM relative to control; settings: values are per cent of control; method in brief: as §1
OVCAR-8 = assay: Growth inhibition of human OVCAR8 cells at 10 uM relative to control; settings: values are per cent of control; method in brief: as §1
NCI-H460 = assay: Growth inhibition of human NCI-H460 cells at 10 uM relative to control; settings: values are per cent of control; method in brief: as §1
UACC-257 = assay: Growth inhibition of human UACC257 cells at 10 uM relative to control; settings: values are per cent of control; method in brief: as §2
BT-549 = assay: Growth inhibition of human BT549 cells at 10 uM relative to control; settings: values are per cent of control; method in brief: as §1
SF-268 = assay: Growth inhibition of human SF268 cells at 10 uM relative to control; settings: values are per cent of control; method in brief: as §1
NCI-H522 = assay: Growth inhibition of human NCI-H522 cells at 10 uM relative to control; settings: values are per cent of control; method in brief: as §1
SF-539 = assay: Growth inhibition of human SF539 cells at 10 uM relative to control; settings: values are per cent of control; method in brief: as §1
PC-3 = assay: Growth inhibition of human PC3 cells at 10 uM relative to control; settings: values are per cent of control; method in brief: as §1
SN12C = assay: Growth inhibition of human SN12C cells at 10 uM relative to control; settings: values are per cent of control; method in brief: as §1
CCRF-CEM = assay: Growth inhibition of human CCRF-CEM cells at 10 uM relative to control; settings: values are per cent of control; method in brief: as §1
A498 = assay: Growth inhibition of human A498 cells at 10 uM relative to control; settings: values are per cent of control; method in brief: as §1
SF-295 = assay: Growth inhibition of human SF295 cells at 10 uM relative to control; settings: values are per cent of control; method in brief: as §1
cells = settings: Homo sapiens, Cancer cell lines
EKVX = assay: Growth inhibition of human EKVX cells at 10 uM relative to control; settings: values are per cent of control; method in brief: as §1
T47D = assay: Growth inhibition of human T47D cells at 10 uM relative to control; settings: values are per cent of control; method in brief: as §2
786-0 = assay: Growth inhibition of human 786-0 cells at 10 uM relative to control; settings: values are per cent of control; method in brief: as §1
HT-29 = assay: Growth inhibition of human HT-29 cells at 10 uM relative to control; settings: values are per cent of control; method in brief: as §1
HL-60(TB) = assay: Growth inhibition of human HL-60(TB) cells at 10 uM relative to control; settings: read-out: INH
Method in brief: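 Single-dose cell line screen run by the NCI (NIH) in its human cancer cell line panel, which includes the leukemia line HL-60(TB). Percent growth inhibition was calculated by comparison with untreated samples.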

[2] = Growth inhibition of human RPMI8266 cells at 10 uM relative to control; settings: values are per cent of control; method in brief: as §1
LOX IMVI = assay: Growth inhibition of human LOXIMVI cells at 10 uM relative to control; settings: values are per cent of control; method in brief: as §1
MCF7 = assay: Growth inhibition of human MCF7 cells at 10 uM relative to control; settings: values are per cent of control; method in brief: as §1
U-251 = assay: Growth inhibition of human U251 cells at 10 uM relative to control; settings: values are per cent of control; method in brief: as §2
CAKI-1 = assay: Growth inhibition of human Caki1 cells at 10 uM relative to control; settings: values are per cent of control; method in brief: as §1
MOLT-4 = assay: Growth inhibition of human MOLT4 cells at 10 uM relative to control; settings: values are per cent of control; method in brief: as §1
HCT-15 = assay: Growth inhibition of human HCT15 cells at 10 uM relative to control; settings: values are per cent of control; method in brief: as §1
MDA-MB-435 = assay: Growth inhibition of human MDA-MB-435 cells at 10 uM relative to control; settings: values are per cent of control; method in brief: as §1
HCT-116 = assay: Growth inhibition of human HCT116 cells at 10 uM relative to control; settings: values are per cent of control; method in brief: as §1
HCC 2998 = assay: Growth inhibition of human HCC2998 cells at 10 uM relative to control; settings: values are per cent of control; method in brief: as §1
NCI-H226 = assay: Growth inhibition of human NCI-H226 cells at 10 uM relative to control; settings: values are per cent of control; method in brief: as §1

O=C(NO)c1cn(C/C=C/c2ccccc2)nn1 showed a growth, % of control at 10 µM (MDA-MB-468) of 105%, a growth, % of control at 10 µM [1] of 95.5% and a growth, % of control at 10 µM (KM12) of 104%. It also gave a growth, % of control at 10 µM (UACC-62) of 102%, a growth, % of control at 10 µM (Malme-3M) of 110% and a growth, % of control at 10 µM (SK-OV-3) of 107%. It also gave a growth, % of control at 10 µM (UO-31) of 72.7%, a growth, % of control at 10 µM (COLO 205) of 133% and a growth, % of control at 10 µM (SK-MEL-5) of 148%. The growth, % of control at 10 µM (NCI/ADR-RES) was 107%, the growth, % of control at 10 µM (OVCAR-5) was 104% and the growth, % of control at 10 µM (NCI-H322M) was 109%. It also gave a growth, % of control at 10 µM (SNB-75) of 79.8%, a growth, % of control at 10 µM (A549) of 107% and a growth, % of control at 10 µM (IGROV-1) of 89.4%. The growth, % of control at 10 µM (MDA-MB-231) was 96.1%, the growth, % of control at 10 µM (SW-620) was 98.4% and the growth, % of control at 10 µM (K562) was 119%. For the same molecule, the growth, % of control at 10 µM (HOP-62) was 92.4%, the growth, % of control at 10 µM (ACHN) was 101% and the growth, % of control at 10 µM (NCI-H23) was 104%. For the same molecule, the growth, % of control at 10 µM (DU-145) was 167%, the growth, % of control at 10 µM (M14) was 106% and the growth, % of control at 10 µM (SK-MEL-2) was 95.7%. For the same molecule, the growth, % of control at 10 µM (SNB-19) was 94.9%, the growth, % of control at 10 µM (TK-10) was 130% and the growth, % of control at 10 µM (OVCAR-4) was 94.3%. It also gave a growth, % of control at 10 µM (OVCAR-3) of 97.1%, a growth, % of control at 10 µM (SK-MEL-28) of 104% and a growth, % of control at 10 µM (OVCAR-8) of 106%. The growth, % of control at 10 µM (NCI-H460) was 131%, the growth, % of control at 10 µM (UACC-257) was 125% and the growth, % of control at 10 µM (BT-549) was 107%. It also gave a growth, % of control at 10 µM (SF-268) of 92.8%, a growth, % of control at 10 µM (NCI-H522) of 92.5% and a growth, % of control at 10 µM (SF-539) of 135%. The growth, % of control at 10 µM (PC-3) was 77.6%, the growth, % of control at 10 µM (SN12C) was 95.3% and the growth, % of control at 10 µM (CCRF-CEM) was 61%. It also gave a growth, % of control at 10 µM (A498) of 95.2%, a growth, % of control at 10 µM (SF-295) of 108% and an inhibition at 10 µM (cells) greater than 95%. For the same molecule, the growth, % of control at 10 µM (EKVX) was 89.9%, the growth, % of control at 10 µM (T47D) was 97.8% and the growth, % of control at 10 µM (786-0) was 132%. It also gave a growth, % of control at 10 µM (HT-29) of 104%, a growth, % of control at 10 µM (HL-60(TB)) of 94.5% and a growth, % of control at 10 µM [2] of 94.5%. For the same molecule, the growth, % of control at 10 µM (LOX IMVI) was 90.2%, the growth, % of control at 10 µM (MCF7) was 122% and the growth, % of control at 10 µM (U-251) was 90.1%. For the same molecule, the growth, % of control at 10 µM (CAKI-1) was 95%, the growth, % of control at 10 µM (MOLT-4) was 79.6% and the growth, % of control at 10 µM (HCT-15) was 98.8%. The growth, % of control at 10 µM (MDA-MB-435) was 103%, the growth, % of control at 10 µM (HCT-116) was 100% and the growth, % of control at 10 µM (HCC 2998) was 105%. The growth, % of control at 10 µM (NCI-H226) was 91.1%.
